From PubChem
APJ antag: blocks the human apelin receptor APJ. P35414. CHO-K1 APJ beta-arrestin complementation, luminescence. inhibition, % at 20 µM. 330,000 tested, 0.32% active;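 active = inhibition above about 40% at 20 µM, limit read from the data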;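 also: cells challenged with 10 nM apelin-13 agonist together with compound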
FXN GAA850 act: activators of GAA850 frataxin (FXN) promoter; HEK293 lucGAA850 FXN promoter luciferase reporter, 24 h; percent of 10 µM SAHA response; AID 540364; activation, % at 6 µM; 360,000 tested, 0.56% active;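 active = activation above the average of all compounds screened plus 3 SD, cutoff fixed separately per campaign, cut at about 7.5% in these data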
CCR6 antag: antagonists of human CCR6 receptor; 340,000 tested, 0.49% active; inhibition, % at 20 µM; CHO-K1 CCR6 PathHunter beta-arrestin, luminescence, CCL20-stimulated;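 active = compounds whose inhibition of the agonist-driven luminescence signal at 20 µM reaches about 50%, limit read from the data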;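 also: cells stimulated with CCL20 at 14 nM final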
APJ ag: activates the human apelin receptor APJ; P35414; CHO-K1 APJ PathHunter beta-arrestin, luminescence; 0% DMSO wells, 100% apelin; activation, % at 20 µM; 330,000 tested, 0.11% active; AID 2520;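 active = activation more than six SD over the plate average, tested at 20 µM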
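Incubation: overnight seeding, 90 min compound at 25 °C, 1 h detection; test system: PathHunter CHO-K1 APJ (AGTRL-1) beta-arrestin reporter cells; amount: 1000 cells/well; doses: one dose, 20 µM compound, 1% DMSO; measured by: beta-gal luminescence; measure: agonist-driven arrestin binding to APJ; benchmarks: negative DMSO alone, positive Apelin-13 at 10 nM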
CXCR6 block: inhibitors of human CXCR6 receptor; O00574; CHO-K1 PathHunter CXCR6 beta-arrestin, luminescence; inhibition, % at 20 µM; 360,000 tested, 0.36% active; AID 602244; in the data active = inhibition above about 34%, passing the limit was not always enough;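 also: antagonist mode with CXCL16 agonist at 10 nM final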
Target sequence (O00574 whole entry, looked up): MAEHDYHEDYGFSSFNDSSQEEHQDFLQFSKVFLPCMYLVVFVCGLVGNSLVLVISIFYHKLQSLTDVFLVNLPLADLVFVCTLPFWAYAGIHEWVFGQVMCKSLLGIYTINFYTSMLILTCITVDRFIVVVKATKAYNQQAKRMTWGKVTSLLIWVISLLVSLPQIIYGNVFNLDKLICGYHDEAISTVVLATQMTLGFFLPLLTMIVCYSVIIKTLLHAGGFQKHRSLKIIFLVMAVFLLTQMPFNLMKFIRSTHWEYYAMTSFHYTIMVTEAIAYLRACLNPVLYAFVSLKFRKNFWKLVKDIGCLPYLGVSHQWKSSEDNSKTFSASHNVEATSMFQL
EBI2 block: antagonists of human EBI2 receptor. inhibition, % at 5 µM. AID 651636. EBI2 beta-arrestin recruitment, luminescence, 7a,25-OHC stimulated. 360,000 tested, 0.81% active; in the data active = inhibition above about 38%;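 also: enzyme fragment complementation signal reports receptor beta-arrestin coupling in cells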
APJ antag conf: confirmation of human APJ apelin receptor antagonists; shares compounds with APJ antag; APJ beta-arrestin recruitment, luminescence, antagonist mode; inhibition, % at 20 µM; 950 tested, 66% active; AID 2766; in the data active = inhibition above about 50%
Numbers stand for hits; 0 = inactive; - = no result given. Only some compounds are listed: those with a hit (about 2% of all), similar ones and a draw of the others.

SMILES	APJ antag	FXN GAA850 act	CCR6 antag	APJ ag	CXCR6 block	EBI2 block	APJ antag conf
Cc1ccc(C(=O)Sc2cccccc2=O)cc1	85	0	92	0	84	67	102
COc1cc2ccccc2cc1C(=O)Nc1ccc(N2CCN(C)CC2)cc1	0	0	0	0	0	0	-
CC(=O)Nc1ccc(-c2ccnc3c2CC(C(=O)NCc2ccccc2)O3)cc1 (centres undefined)	-	0	-	-	0	0	-
COc1ccc(C(=O)CC(C(=O)O)c2ccc(OC)c(OC)c2)cc1OC (centres undefined)	-	0	-	-	0	0	-
Cc1ccc(S(=O)(=O)Nc2ccccc2N=Cc2ccc([N+](=O)[O-])cc2[N+](=O)[O-])cc1	-	0	0	-	0	0	-
COc1ccc(/C=C2\CC/C(=C\c3ccc(OC)c(OC)c3)C2=O)cc1OC	0	0	0	0	0	0	-
CCOC(=O)C1=C(C)N=c2s/c(=C/c3cccc([N+](=O)[O-])c3O)c(=O)n2C1c1ccc(OC)cc1OC (centres undefined)	57	0	64	0	41	0	98
CCOc1ccccc1N1CC(C(=O)Nc2cc(Cl)ccc2-n2cncn2)CC1=O (centres undefined)	0	0	0	0	0	0	-
Cc1[nH]n(C(N)=S)c(=O)c1N=Nc1ccc(S(=O)(=O)N2CCCC2)cc1	57	0	0	0	0	0	80
Cc1ccc(C(=O)COC(=O)CN2C(=O)C3C4CCC(C4)C3C2=O)cc1C (centres undefined)	0	0	0	0	0	0	-
O=C(C1=C(Nc2ccccc2)c2ccccc2S(=O)(=O)N1)c1ccccc1	45	0	70	0	0	0	72
O=C(c1cccc(S(=O)(=O)N2CCc3ccccc32)c1)N1CCN(c2ccccc2)CC1	0	0	0	0	0	0	-
Cc1ccccc1NC(=O)c1ccc(Nc2c([N+](=O)[O-])cc([N+](=O)[O-])c3ccccc23)cc1	57	0	60	0	42	0	90
CCOc1cc(/C=C2/C(=O)ON=C2C)cc(Br)c1O	41	0	57	0	0	0	56
CCN1C[C@@H]2[C@@H]3C(=O)N(Cc4ccccc4)C(=O)[C@@H]3[C@](Cc3ccccc3)(C1=O)N2C(=O)c1ccc(C)cc1	-	0	0	-	0	0	-
CCCCN(C(=O)COC(=O)COc1c(C)cc(C)cc1C)c1c(N)n(CCC)c(=O)[nH]c1=O	0	0	0	0	0	0	-
CCOc1cc(/C=C2\C(=O)ON=C2c2ccccc2)cc(Br)c1O	46	0	0	0	0	0	74
O=[N+]([O-])c1c(Nc2cccc(O)c2)cc(Cl)c2nonc12	94	0	104	0	111	93	111
Nc1[nH]n2c(=O)cc(-c3ccccc3)nc2c1N=Nc1ccc(S(N)(=O)=O)cc1	42	0	51	0	0	0	65
Cc1ccccc1-c1cnc(C(O)c2ccc(-c3ccccc3)cc2)[nH]1 (centres undefined)	-	0	-	-	0	0	-
COc1cccc(Nc2ccc([N+](=O)[O-])c3nonc23)c1	41	0	0	0	0	0	68
COc1ccc(NC(=O)/C(Cl)=C(/Cl)S(=O)Cc2ccccc2Cl)cn1 (centres undefined)	79	-	96	0	-	-	104
CCOc1cc(/C=C2/C(=O)NN(c3cccc(Cl)c3)C2=O)ccc1O	0	0	0	0	0	0	-
COc1cc(/C=C2\SC(=O)N(c3cccc(Cl)c3)C2=O)cc([N+](=O)[O-])c1O	48	0	68	0	0	0	59
CCOc1ccc2nc(SCC(=O)N3CCCCCC3)c(C#N)cc2c1	0	0	0	0	0	0	-
SMILES	APJ antag	FXN GAA850 act	CCR6 antag	APJ ag	CXCR6 block	EBI2 block	APJ antag conf
CCC(=O)c1ccc(OC(=O)Cc2ccc(OC)cc2)cc1	0	0	0	0	0	0	-
CCOCCCN1C(=O)CN(C2CCCCC2)C(=O)C1c1ccc(OC)c(OC)c1 (centres undefined)	0	0	0	0	0	0	0
OC12CCCCC1C(c1ccc3c(c1)OCO3)N(Cc1ccccc1F)CC2 (centres undefined)	0	0	0	0	0	0	-
COc1ccc2cc(C(=O)/C=C/c3cc(OC)c(O)c(OC)c3)ccc2c1	0	0	0	0	0	0	-
COc1cc(/C=C2\C(=O)ON=C2c2ccccc2)cc(Br)c1O	43	0	58	0	0	0	95
CSc1ncccc1C(=O)OCC(=O)c1ccc(S(=O)(=O)N2CCCCC2)cc1	46	0	0	0	0	0	0
COC(=O)c1ccc(OC)c(CSc2nnc(COc3cccc(C)c3)o2)c1	0	0	0	0	0	0	-
CN(C)c1ccc(N=Nc2ccc(S(=O)(=O)O)cc2)c2ccccc12	41	0	62	0	42	0	92
CSCCC(c1nnnn1C1CCCCC1)N1CCN(C/C=C/c2ccccc2)CC1 (centres undefined)	-	-	-	-	0	0	-
COc1ccc(NC(=O)c2ccc(COCC(F)(F)C(F)F)cc2)cc1OC	0	0	0	0	0	0	-
COc1cc(/C=C2\C(=O)ON=C2c2ccccc2)cc(Cl)c1O	46	0	0	0	0	0	66
O=C(NNC(=S)NC1CCCCC1)c1sc2ccccc2c1Cl	0	0	0	0	0	0	-
O=P(c1ccccc1)(c1ccccc1)c1ccccc1C(Br)Br	-	0	-	-	0	0	-
Cc1ccc(S(=O)(=O)N(C)C[C@@H]2Oc3ccc(NS(C)(=O)=O)cc3CC(=O)N([C@H](C)CO)C[C@@H]2C)cc1	0	0	0	0	0	0	-
CC(=O)c1cccc(Nc2nc(-c3cccc([N+](=O)[O-])c3)cs2)c1	52	8.0	0	0	0	0	0
O=C(NNC(=O)c1cccs1)c1cccnc1	0	0	0	0	0	0	-
Cc1ccc(C(=O)COC(=O)CN2C(=O)C3CC=CCC3C2=O)cc1[N+](=O)[O-] (centres undefined)	45	0	0	0	0	0	79
Cc1ccccc1-n1c(Cn2c(=O)sc3ccccc32)nnc1SCC(=O)N1CCOCC1	52	0	0	0	0	0	0
Cc1ccc(SCC(=O)NNC(=O)CCS(=O)(=O)c2ccccc2)cc1	0	0	0	0	0	0	-
CC(NC(=O)COc1ccccc1)C(=O)OCC(=O)c1cc2ccccc2o1 (centres undefined)	55	0	89	0	44	0	116
O=C(NCc1ccc(N2CCCC2=O)cc1)c1cc(COc2c(F)cccc2F)on1	0	0	0	0	0	0	-
CC(C)(C)OC(=O)C[C@@H]1C/C=C\C[C@@H](CC(=O)N(CCO)Cc2ccccc2)C(=O)N2CCC[C@@H]2COC1=O	0	0	0	0	0	0	-
O=C(Nc1ccccc1SC(=O)c1ccccc1)c1ccccc1	-	0	-	-	0	0	-
COC(=O)c1ccc(C23CC4(C2)[C@H](CN(Cc2cccnc2)[C@@H]4c2ccccc2)C3c2ccccc2)cc1 (some centres undefined)	0	0	0	0	0	0	-
CCN(Cc1ccccc1)c1ccc(N=Nc2nn(C)c(C)c2[N+](=O)[O-])cc1	44	0	64	0	49	0	113
